Results as given in ChEMBL document CHEMBL5149991 (J Med Chem, 2021).

What was measured:
[1] = biological target: T1, Histamine H2 receptor (Homo sapiens, UniProt P25021); assay: Agonist activity at human histamine H2 receptor stably expressed in HEK293T cells co-expressing ARRB2 incubated for 60 mins by beta-arrestin2 recruitment assay; type: functional, cell-based
[2] = biological target: Histamine H1 receptor (Homo sapiens, UniProt P35367)
[3] = biological target: Histamine H4 receptor (Homo sapiens, UniProt Q9H3N8)
Chain of Histamine H4 receptor (Q9H3N8 whole entry): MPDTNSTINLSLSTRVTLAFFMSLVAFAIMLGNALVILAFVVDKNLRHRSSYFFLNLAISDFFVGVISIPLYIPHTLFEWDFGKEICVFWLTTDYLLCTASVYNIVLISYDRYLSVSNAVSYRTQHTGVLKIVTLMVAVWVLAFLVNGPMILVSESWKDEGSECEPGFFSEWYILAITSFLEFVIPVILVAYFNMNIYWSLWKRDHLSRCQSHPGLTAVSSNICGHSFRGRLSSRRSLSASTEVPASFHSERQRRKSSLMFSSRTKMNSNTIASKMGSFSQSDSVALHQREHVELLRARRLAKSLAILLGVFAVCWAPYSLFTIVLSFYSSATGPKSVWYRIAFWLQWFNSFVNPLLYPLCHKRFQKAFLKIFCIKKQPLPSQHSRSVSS

[4] = biological target: T1, Histamine H2 receptor; assay: Agonist activity at human histamine H2 receptor stably expressed in baculovirus infected Sf9 cell membrane co-expressing RG-Salpha S incubated for 90 mins by [35S]GTPgammaS binding based liquid scintillation counting method; type: functional, cell membranes
[5] = biological target: T2, D(3) dopamine receptor (Homo sapiens, UniProt P35462); assay: Displacement of [3H]N-methylspiperone from human D3 receptor stably expressed in HEK293T cells co-expressing luciferase and CEK incubated for 140 mins by radioligand competition binding based assay; type: cell-based
T2 sequence (P35462 whole entry): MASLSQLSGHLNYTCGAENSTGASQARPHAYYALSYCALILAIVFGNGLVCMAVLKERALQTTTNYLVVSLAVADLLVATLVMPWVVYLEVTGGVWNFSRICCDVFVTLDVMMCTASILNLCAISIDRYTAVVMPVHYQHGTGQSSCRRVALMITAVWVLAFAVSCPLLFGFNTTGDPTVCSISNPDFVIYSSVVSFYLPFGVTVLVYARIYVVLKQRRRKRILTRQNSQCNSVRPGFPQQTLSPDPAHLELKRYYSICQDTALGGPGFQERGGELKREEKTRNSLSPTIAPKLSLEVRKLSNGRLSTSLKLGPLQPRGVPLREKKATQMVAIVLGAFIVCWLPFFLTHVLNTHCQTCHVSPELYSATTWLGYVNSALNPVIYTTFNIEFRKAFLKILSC

[6] = biological target: T2, D(3) dopamine receptor; assay: Agonist activity at human D3 receptor stably expressed in HEK293T cells co-expressing ElucN-betaarr2 hD3R-ElucC by beta-arrestin2 recruitment assay; type: functional, cell-based
[7] = biological target: T3, D(2) dopamine receptor (Homo sapiens, UniProt P14416); type: functional, cell-based, HEK293T;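 further: agonist mode, β-arrestin2 recruitment to the human D2 long isoform stably expressed in HEK293T cells, read by split luciferase complementation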
T3 sequence (P14416 whole entry, canonical isoform): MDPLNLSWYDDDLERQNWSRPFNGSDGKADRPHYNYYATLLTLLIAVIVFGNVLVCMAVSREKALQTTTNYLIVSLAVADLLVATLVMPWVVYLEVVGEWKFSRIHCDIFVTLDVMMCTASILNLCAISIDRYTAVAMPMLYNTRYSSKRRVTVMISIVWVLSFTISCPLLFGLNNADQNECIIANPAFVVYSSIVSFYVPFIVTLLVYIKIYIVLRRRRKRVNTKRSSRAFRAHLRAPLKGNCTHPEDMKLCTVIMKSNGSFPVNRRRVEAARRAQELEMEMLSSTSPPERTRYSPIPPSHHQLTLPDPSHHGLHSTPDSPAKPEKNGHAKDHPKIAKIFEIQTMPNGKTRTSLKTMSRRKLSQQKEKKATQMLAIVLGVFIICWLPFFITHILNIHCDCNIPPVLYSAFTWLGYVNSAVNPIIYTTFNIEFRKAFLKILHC

[8] = biological target: T4, Histamine H3 receptor (Homo sapiens, UniProt Q9Y5N1); assay: Displacement of [3H]UR-PI294 from human histamine H3 receptor stably expressed in baculovirus infected Sf9 cell membrane co-expressing G-alphai2 and G-beta1gamma2 incubated for 60 mins by scintillation counting analysis; type: cell membranes
T4 sequence (Q9Y5N1 whole entry): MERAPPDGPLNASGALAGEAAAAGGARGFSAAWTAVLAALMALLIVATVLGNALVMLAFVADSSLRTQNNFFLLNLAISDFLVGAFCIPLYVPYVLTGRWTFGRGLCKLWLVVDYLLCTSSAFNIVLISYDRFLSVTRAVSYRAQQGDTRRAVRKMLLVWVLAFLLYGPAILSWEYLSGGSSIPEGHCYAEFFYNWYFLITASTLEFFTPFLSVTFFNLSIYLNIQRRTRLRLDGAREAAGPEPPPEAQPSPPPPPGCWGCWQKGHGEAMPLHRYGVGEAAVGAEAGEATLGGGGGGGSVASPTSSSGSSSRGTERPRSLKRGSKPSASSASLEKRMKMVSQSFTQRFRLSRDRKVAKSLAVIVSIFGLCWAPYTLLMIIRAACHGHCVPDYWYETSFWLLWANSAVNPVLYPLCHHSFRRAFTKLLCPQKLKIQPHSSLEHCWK
How it was run: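 hH3R + Gαi2 + Gβ1γ2 expressed in Sf9 membranes. […] Mean ± SEM from N independent experiments in triplicate.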

[9] = biological target: T3, D(2) dopamine receptor; assay: Displacement of [3H]N-methylspiperone from human D2 long receptor stably expressed in HEK293T cells co-expressing luciferase and CEK incubated for 140 mins by radioligand competition binding based assay; type: cell-based
[10] = biological target: T1, Histamine H2 receptor; assay: Agonist activity at human histamine H2 receptor stably expressed in HEK293T cells co-expressing NlucN-mGs/hH2R-NlucC assessed as induction of mini-Gs protein recruitment using furimazine as substrate measured for 45 mins by luminescence assay
[11] = biological target: T1, Histamine H2 receptor; assay: Displacement of [3H]UR-DE257 from human histamine H2 receptor stably expressed in baculovirus infected Sf9 cell membrane co-expressing RG-Salpha S incubated for 60 mins by scintillation counting analysis; type: cell membranes
[12] = biological target: T4, Histamine H3 receptor
[13] = biological target: T5, Histamine H2 receptor (Cavia porcellus, UniProt P47747); assay: Agonist activity at guinea pig histamine H2 receptor stably transfected in HEK293T cells co-expressing NlucN-mGs/gpH2R-NlucC by mini-G protein recruitment assay; type: functional, cell-based
T5 sequence (P47747 whole entry): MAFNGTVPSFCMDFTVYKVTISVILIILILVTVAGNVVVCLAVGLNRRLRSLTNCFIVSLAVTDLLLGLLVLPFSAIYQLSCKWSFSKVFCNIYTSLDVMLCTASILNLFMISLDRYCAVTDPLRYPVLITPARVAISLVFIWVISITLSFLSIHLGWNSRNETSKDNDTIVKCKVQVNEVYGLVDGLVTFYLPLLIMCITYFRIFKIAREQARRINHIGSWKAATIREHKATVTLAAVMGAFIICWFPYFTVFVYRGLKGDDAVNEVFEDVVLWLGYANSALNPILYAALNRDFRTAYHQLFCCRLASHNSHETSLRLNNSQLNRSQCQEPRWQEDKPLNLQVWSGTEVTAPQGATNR

[14] = biological target: T5, Histamine H2 receptor; assay: Agonist activity at histamine H2 receptor in spontaneous beating guinea pig right atrium assessed as increase in heart beat; type: functional, tissue-based, Right cardiac atrium
[15] = biological target: Histamine H2 receptor (Cavia porcellus) (UniProt P47747); assay: Agonist activity at guinea pig histamine H2 receptor stably transfected in HEK293T cells co-expressing NlucN-mGs/gpH2R-NlucC assessed as maximum efficacy at 100 uM by mini-G protein recruitment assay relative to histamine; type: functional, cell-based
Chain of Histamine H2 receptor (Cavia porcellus) (P47747 whole entry): as above

[16] = biological target: Histamine H2 receptor (Cavia porcellus) (UniProt P47747); assay: Agonist activity at histamine H2 receptor in spontaneous beating guinea pig right atrium assessed as increase in heart beat at 30 uM relative to histamine; type: functional, tissue-based; conditions: Right cardiac atrium
[17] = Chemical stability in pH 7.4 buffer measured at 0 to 2 weeks by HPLC analysis; type: physicochemical; conditions: time 0-2 weeks

Chain of Histamine H1 receptor (P35367 whole entry): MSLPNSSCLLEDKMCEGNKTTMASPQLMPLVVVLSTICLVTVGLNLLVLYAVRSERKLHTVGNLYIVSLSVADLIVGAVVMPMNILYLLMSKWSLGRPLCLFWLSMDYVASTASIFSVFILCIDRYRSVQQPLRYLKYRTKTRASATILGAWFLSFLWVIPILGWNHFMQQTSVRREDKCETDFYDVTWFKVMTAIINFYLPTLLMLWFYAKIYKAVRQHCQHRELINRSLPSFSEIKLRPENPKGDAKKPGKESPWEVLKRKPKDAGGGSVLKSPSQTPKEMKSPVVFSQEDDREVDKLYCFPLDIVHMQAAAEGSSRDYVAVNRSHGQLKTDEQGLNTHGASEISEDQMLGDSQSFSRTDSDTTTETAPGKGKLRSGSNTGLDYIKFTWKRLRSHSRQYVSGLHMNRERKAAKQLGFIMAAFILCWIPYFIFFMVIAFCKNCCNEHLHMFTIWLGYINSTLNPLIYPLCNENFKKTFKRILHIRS
T1 sequence (P25021 whole entry): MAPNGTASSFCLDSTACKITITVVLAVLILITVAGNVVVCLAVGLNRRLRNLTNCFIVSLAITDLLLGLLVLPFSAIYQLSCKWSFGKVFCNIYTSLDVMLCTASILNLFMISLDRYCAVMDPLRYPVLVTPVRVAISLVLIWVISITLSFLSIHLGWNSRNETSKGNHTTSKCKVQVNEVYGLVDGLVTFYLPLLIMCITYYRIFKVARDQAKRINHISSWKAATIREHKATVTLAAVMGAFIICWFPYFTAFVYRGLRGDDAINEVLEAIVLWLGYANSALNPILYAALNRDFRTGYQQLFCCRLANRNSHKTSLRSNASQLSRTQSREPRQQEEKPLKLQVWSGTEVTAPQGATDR

SMILES	EC50 [1] [nM]	Kd [2] [nM]	Ki [2] [nM]	Kd [3] [nM]	Ki [3] [nM]	EC50 [4] [nM]	Ki [5] [nM]	EC50 [6] [nM]	EC50 [7] [nM]	Ki [8] [nM]	Ki [9] [nM]	EC50 [10] [nM]	Ki [11] [nM]	Kd [12] [nM]	Ki [12] [nM]	EC50 [13] [nM]	EC50 [14] [nM]	Emax [15] [%]	Emax [16] [%]	Stability [17]
CC(CNC(=O)/N=C(\N)NCCCc1nnc(N)s1)C1CCCCC1 (centres undefined)	135	4.5	7410	16	12600	13.2	234	1350	> 10000	2750	1620	10.7	19.5							
CC(CCCc1ccccc1)CNC(=O)/N=C(\N)NCC1CCc2nc(N)sc2C1 (centres undefined)		4.5	3890	16	4070					1740			110	3	1740					
C[C@@H](NC(=O)/N=C(\N)NCCCc1nnc(N)s1)c1ccccc1	282	4.5	> 10000	16	> 10000		3240	1070	> 10000	> 10000	> 10000	20	12.9			25.1	2.88	90	98	
CCCCCNC(=O)/N=C(\N)NCCCc1cnc(N)s1.O=C(O)C(F)(F)F.O=C(O)C(F)(F)F	56.2	4.5	9550	16	> 10000					> 10000		6.03	22.9							Stable
CCCCCNC(=O)/N=C(\N)Nc1cccc(-c2sc(N)nc2C)c1.O=C(O)C(F)(F)F.O=C(O)C(F)(F)F		4.5	6610	16	7410					9550			191							Stable
CCCN[C@H]1CCc2nc(N)sc2C1 [PRAMIPEXOLE]		4.5		16								166	13800							
CC(NC(=O)/N=C(\N)NCCCc1nnc(N)s1)c1cccc(F)c1 (centres undefined)	75.9	4.5	10500	16	> 10000		661	1910	> 10000	> 10000	> 10000	8.13	8.13			6.92	0.912	93	110	
CCCCCNC(=O)/N=C(\N)Nc1ccc(-c2sc(N)nc2C)cc1.O=C(O)C(F)(F)F.O=C(O)C(F)(F)F		4.5	3720	16	7760					11500			457	3	11500					Stable
Cc1nc(N)sc1-c1ccc(N/C(N)=N/C(=O)NC2CCCCC2)cc1		4.5	5500	16	6920					12300			550	3	12300					
Cc1nc(N)oc1CCCN/C(N)=N/C(=O)NCC(C)C1CCCCC1.O=C(O)C(F)(F)F.O=C(O)C(F)(F)F (centres undefined)		4.5	6030	16	7590					8320			245							Stable
CCCCCNC(=O)/N=C(/N)NCCCc1nnc(C)s1.O=C(O)C(F)(F)F		4.5	> 10000	16	> 10000					> 10000			2190							Stable
